Experimental data: ChEMBL document CHEMBL4017537, “Discovery of a Potent and Specific M. tuberculosis Leucyl-tRNA Synthetase Inhibitor: (S)-3-(Aminomethyl)-4-chloro-7-(2-hydroxyethoxy)benzo[c][1,2]oxaborol-1(3H)-ol (GSK656)” (J Med Chem, 2017)

How the values were obtained:
[1] = molecular target: T1, Leucine--tRNA ligase, cytoplasmic (Homo sapiens, UniProt Q9P2J5); assay: Inhibition of cytoplasmic LeuRS in human HepG2 cells assessed as reduction in protein synthesis preincubated for 48 hrs followed by L-[14C]leucine addition measured after 3 hrs by liquid scintillation counting analysis; format: cell-based
T1 sequence (Q9P2J5 whole entry): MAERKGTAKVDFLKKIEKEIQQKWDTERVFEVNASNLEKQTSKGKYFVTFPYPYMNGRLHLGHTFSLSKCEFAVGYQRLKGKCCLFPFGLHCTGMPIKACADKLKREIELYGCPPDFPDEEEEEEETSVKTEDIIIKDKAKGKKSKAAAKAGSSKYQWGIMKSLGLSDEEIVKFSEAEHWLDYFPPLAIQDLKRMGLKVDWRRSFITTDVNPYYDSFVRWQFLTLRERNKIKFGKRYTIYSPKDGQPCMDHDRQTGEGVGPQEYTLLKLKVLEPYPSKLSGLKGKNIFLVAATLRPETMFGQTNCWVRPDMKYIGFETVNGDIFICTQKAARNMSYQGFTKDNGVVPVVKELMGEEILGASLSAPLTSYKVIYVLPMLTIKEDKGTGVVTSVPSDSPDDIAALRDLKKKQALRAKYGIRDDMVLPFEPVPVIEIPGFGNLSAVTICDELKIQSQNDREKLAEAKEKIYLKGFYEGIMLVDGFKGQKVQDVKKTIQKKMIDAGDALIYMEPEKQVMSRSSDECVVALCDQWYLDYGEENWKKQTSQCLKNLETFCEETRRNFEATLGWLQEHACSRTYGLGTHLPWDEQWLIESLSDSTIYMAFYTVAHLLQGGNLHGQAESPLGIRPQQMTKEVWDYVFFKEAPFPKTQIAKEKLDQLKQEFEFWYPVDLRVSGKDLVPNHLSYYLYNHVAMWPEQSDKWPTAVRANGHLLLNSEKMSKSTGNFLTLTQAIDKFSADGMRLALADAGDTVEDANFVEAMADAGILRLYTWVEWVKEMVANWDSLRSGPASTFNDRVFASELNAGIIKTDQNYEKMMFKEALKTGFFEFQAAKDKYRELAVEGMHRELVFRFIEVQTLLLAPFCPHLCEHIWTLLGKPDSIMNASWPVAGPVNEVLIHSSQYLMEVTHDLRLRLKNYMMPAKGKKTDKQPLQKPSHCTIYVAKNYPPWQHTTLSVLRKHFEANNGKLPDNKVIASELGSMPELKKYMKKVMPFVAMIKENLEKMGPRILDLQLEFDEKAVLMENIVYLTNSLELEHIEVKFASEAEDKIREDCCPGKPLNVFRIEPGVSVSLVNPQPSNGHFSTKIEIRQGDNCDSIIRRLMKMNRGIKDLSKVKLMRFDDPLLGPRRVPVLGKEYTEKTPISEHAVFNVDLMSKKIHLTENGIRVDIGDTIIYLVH
Method in brief: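 HepG2 cells in DMEM/10% FCS, 3000 cells/well, exposed to compound dilutions (0.5% DMSO final) for 48 h at 37 °C. Medium then replaced with fresh medium containing 0.5 μCi L-[14C]leucine and the same compound levels for 3 h. Cells trypsinised, precipitated in ice-cold 20% TCA, filtered, washed, scintillation counted; curve-fit EC50; mean of at least duplicates.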

[2] = Clearance in CD-1 mouse at 5 mg/kg, iv after 24 hrs by LC-MS/MS analysis; format: ADME, organism-based; conditions: in vivo
[3] = Oral bioavailability in CD-1 mouse at 5 mg/kg administered via gavage after 24 hrs by LC-MS/MS analysis; format: ADME, organism-based; conditions: in vivo
[4] = test system: cytoplasmic LeuRS; assay: Selectivity index, ratio of EC50 for inhibition of cytoplasmic LeuRS in HepG2 cells assessed as reduction in protein synthesis to MIC for Mycobacterium tuberculosis H37Rv; format: toxicity, cell-based; conditions: human, read-out: Selectivity Index
Method in brief: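 Ratio of HepG2 protein-synthesis EC50 to MIC against M. tuberculosis H37Rv.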

[5] = test system: Mycobacterium tuberculosis; assay: Antimicrobial activity against Mycobacterium tuberculosis H37Rv infected in C57BL/6J mouse assessed as 2 log reduction in bacterial load in lungs administered qd for 8 consecutive days starting on day 1 post infection measured 24 hrs post last dose; format: functional
[6] = Volume of distribution at steady state in CD-1 mouse at 5 mg/kg, iv after 24 hrs by LC-MS/MS analysis; format: ADME, organism-based; conditions: in vivo, read-out: Vdss
[7] = molecular target: T2, Leucine--tRNA ligase (Mycobacterium tuberculosis (strain ATCC 25618 / H37Rv), UniProt P9WFV1); assay: Inhibition of Mycobacterium tuberculosis H37Rv N-terminal 6His-tagged LeuRS expressed in Escherichia coli BL21(DE3) assessed as L-[14C]leucine incorporation in to Escherichia coli tRNA after 20 mins by liquid scintillation counting analysis
T2 sequence (P9WFV1 whole entry): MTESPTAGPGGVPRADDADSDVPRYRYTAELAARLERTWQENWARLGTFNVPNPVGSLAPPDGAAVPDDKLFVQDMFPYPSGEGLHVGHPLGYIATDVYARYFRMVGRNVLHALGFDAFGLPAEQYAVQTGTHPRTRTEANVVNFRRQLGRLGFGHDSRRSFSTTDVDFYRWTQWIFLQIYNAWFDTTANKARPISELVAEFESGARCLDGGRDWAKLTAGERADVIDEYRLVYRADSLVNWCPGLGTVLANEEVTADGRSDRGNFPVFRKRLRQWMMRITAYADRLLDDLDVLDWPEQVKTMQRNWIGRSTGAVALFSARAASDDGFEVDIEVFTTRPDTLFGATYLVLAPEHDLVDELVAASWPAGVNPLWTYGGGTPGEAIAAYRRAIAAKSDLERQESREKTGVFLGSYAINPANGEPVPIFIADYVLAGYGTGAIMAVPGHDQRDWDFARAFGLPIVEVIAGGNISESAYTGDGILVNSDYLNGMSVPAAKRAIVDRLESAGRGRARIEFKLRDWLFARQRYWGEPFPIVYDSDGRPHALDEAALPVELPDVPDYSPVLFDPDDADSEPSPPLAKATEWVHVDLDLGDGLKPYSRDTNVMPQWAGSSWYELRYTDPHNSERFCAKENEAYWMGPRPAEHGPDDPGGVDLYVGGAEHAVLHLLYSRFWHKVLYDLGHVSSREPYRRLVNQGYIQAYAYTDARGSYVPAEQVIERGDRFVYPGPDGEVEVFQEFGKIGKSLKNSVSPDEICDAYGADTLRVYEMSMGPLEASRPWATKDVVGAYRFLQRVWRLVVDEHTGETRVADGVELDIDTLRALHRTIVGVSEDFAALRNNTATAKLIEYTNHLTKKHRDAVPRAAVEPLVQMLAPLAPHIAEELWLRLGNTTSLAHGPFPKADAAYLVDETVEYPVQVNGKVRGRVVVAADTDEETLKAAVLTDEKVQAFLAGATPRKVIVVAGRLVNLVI
Method in brief: (§1)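 N-terminal His6-tagged LeuRS expressed in E. coli BL21(DE3), codon-optimized. 50 mM HEPES-KOH pH 8.0, 30 mM MgCl2, 30 mM KCl, 13 μM L-[14C]leucine, 15 μM tRNA (E. coli total; brewer's yeast for human cytoplasmic enzyme), 0.02% BSA, 1 mM DTT, 30 °C. Inhibitor preincubated 20 min, started with 4 mM ATP, TCA-quenched after 7 min, filtered, scintillation counted; four-parameter logistic IC50.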

[8] = test system: HepG2; assay: Cytotoxicity against human HepG2 cells assessed as reduction in cell viability after 48 hrs by CellTiter-Glo assay; format: cell-based; conditions: HepG2, 48 h
Method in brief: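 HepG2 cells seeded at 10 000/well in EMEM with 5% FCS and 2 mM glutamine. After 24 h, ten 1:2 serial compound dilutions (0.5% DMSO final) added in duplicate for 48 h. Read-out by CellTiter-Glo luminescence per table footnote; the method text also describes resazurin fluorescence (ex 515/em 590 nm). Sigmoidal variable-slope fit.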

[9] = Tmax in CD-1 mouse at 5 mg/kg administered via oral gavage after 24 hrs by LC-MS/MS analysis; format: ADME, organism-based; conditions: in vivo
[10] = test system: Mycobacterium tuberculosis; assay: Antimicrobial activity against Mycobacterium tuberculosis H37Rv; format: functional
[11] = Cmax in CD-1 mouse at 5 mg/kg administered via oral gavage after 24 hrs by LC-MS/MS analysis; format: ADME, organism-based; set-up: dose 5 mg/kg, route oral; conditions: in vivo
[12] = test system: Mus musculus; assay: Dose normalized AUC (0 to 24 hrs) in CD-1 mouse at 5 mg/kg administered via oral gavage by LC-MS/MS analysis; format: ADME, organism-based; conditions: in vivo
[13] = molecular target: T1, Leucine--tRNA ligase, cytoplasmic; assay: Inhibition of human N-terminal 6His-tagged cytoplasmic LeuRS expressed in Escherichia coli BL21(DE3) assessed as […] after 20 mins by liquid scintillation counting analysis
[14] = test system: Mus musculus; assay: Dose normalized AUC (0 to infinity) in CD-1 mouse at 5 mg/kg, iv after 24 hrs by LC-MS/MS analysis; format: ADME, organism-based; conditions: in vivo
[15] = Half life in CD-1 mouse at 5 mg/kg, iv after 24 hrs by LC-MS/MS analysis; format: ADME, organism-based; conditions: in vivo
[16] = molecular target: T3, Leucine--tRNA ligase, mitochondrial (Homo sapiens, UniProt Q15031); assay: Inhibition of human N-terminal 6His-tagged mitochondrial LeuRS expressed in Escherichia coli BL21(DE3) assessed as L-[14C]leucine incorporation in to Escherichia coli tRNA after 20 mins by liquid scintillation counting analysis; method in brief: as §1
T3 sequence (Q15031 whole entry): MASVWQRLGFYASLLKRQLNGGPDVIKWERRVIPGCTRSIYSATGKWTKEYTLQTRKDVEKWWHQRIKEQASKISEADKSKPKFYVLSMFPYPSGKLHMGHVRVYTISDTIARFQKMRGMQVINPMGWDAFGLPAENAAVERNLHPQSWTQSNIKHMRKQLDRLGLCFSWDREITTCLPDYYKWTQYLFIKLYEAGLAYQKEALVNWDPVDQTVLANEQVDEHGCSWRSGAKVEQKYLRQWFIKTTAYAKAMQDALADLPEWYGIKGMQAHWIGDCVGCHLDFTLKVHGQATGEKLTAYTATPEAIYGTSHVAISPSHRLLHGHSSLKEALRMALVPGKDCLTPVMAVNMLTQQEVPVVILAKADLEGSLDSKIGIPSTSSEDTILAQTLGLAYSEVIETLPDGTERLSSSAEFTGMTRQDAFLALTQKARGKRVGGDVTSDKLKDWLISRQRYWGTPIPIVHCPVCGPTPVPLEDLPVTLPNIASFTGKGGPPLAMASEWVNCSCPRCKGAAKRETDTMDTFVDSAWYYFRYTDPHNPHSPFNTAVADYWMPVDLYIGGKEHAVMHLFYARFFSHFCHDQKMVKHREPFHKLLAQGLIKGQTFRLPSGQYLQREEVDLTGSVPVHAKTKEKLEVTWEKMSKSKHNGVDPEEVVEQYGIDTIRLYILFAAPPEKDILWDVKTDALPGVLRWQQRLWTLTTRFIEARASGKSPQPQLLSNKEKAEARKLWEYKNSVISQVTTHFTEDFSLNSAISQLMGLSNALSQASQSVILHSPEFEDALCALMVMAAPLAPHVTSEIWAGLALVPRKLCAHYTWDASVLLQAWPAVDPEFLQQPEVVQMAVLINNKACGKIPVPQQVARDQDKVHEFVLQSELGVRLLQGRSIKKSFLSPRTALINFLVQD

[17] = AUC (0 to infinity) in CD-1 mouse at 5 mg/kg, iv after 24 hrs by LC-MS/MS analysis; format: ADME, organism-based; set-up: dose 5 mg/kg, route intravenous, time infinity; conditions: in vivo
[18] = AUC (0 to 24 hrs) in CD-1 mouse at 5 mg/kg administered via oral gavage by LC-MS/MS analysis; format: ADME, organism-based; set-up: time < 24 hr, dose 5 mg/kg, route oral; conditions: in vivo
[19] = test system: Mycobacterium tuberculosis; assay: Antimicrobial activity against Mycobacterium tuberculosis H37Rv infected in C57BL/6J mouse assessed as bacterial load in lungs at 100 mg/kg qd administered for 8 consecutive weeks starting from 6 weeks post infection measured 24 hrs post last dose (reference value: 6.4 +/- 0.3 log10CFU); format: functional
Method in brief: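 C57BL/6J mice infected intratracheally with ~10² CFU M. tuberculosis H37Rv. Dosed QD, 7 days/week, for 8 weeks starting 6 weeks post-infection; killed ≥24 h after last dose. Lung homogenates plated on 7H11/10% OADC for 21 days at 37 °C. n = 3 per dose group, 7 for controls; mean (SD); ANOVA with Dunnett's test versus 14-week untreated.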

[20] = Half life in C57BL/6 mouse at 30 mg/kg, iv administered as single dose measured up to 24 hrs by LC-MS/MS analysis; format: ADME, organism-based; conditions: in vivo
[21] = Oral bioavailability in C57BL/6 mouse at 30 mg/kg administered as single dose via gavage measured up to 24 hrs by LC-MS/MS analysis; format: ADME, organism-based; conditions: in vivo
[22] = test system: Mus musculus; assay: Dose normalized AUC (0 to 24 hrs) in C57BL/6 mouse at 30 mg/kg administered as single dose via oral gavage by LC-MS/MS analysis; format: ADME, organism-based; conditions: in vivo
[23] = AUC (0 to infinity) in C57BL/6 mouse at 30 mg/kg, iv administered as single dose measured up to 24 hrs by LC-MS/MS analysis; format: ADME, organism-based; set-up: dose 30 mg/kg, time infinity, route intravenous; conditions: in vivo
[24] = Volume of distribution at steady state in C57BL/6 mouse at 30 mg/kg, iv administered as single dose measured up to 24 hrs by LC-MS/MS analysis; format: ADME, organism-based; conditions: in vivo, read-out: Vdss
Method in brief: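 C57BL/6 female mice (18−20 g) got one intravenous dose in saline. Whole blood (15 μL) was taken by lateral tail-vein puncture from each of 3 mice at 5, 15 and 30 min and at 1, 2, 4, 8 and 24 h postdose, and drug concentrations were measured in peripheral blood.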

[25] = AUC (0 to 24 hrs) in C57BL/6 mouse at 30 mg/kg administered as single dose via oral gavage by LC-MS/MS analysis; format: ADME, organism-based; set-up: time < 24 hr, dose 30 mg/kg, route oral; conditions: in vivo
[26] = test system: Mus musculus; assay: Dose normalized AUC (0 to infinity) in C57BL/6 mouse at 30 mg/kg, iv administered as single dose measured up to 24 hrs by LC-MS/MS analysis; format: ADME, organism-based; conditions: in vivo
[27] = Cmax in C57BL/6 mouse at 30 mg/kg administered as single dose via oral gavage measured up to 24 hrs by LC-MS/MS analysis; format: ADME, organism-based; set-up: dose 30 mg/kg, route oral; conditions: in vivo
[28] = Clearance in C57BL/6 mouse at 30 mg/kg, iv administered as single dose measured up to 24 hrs by LC-MS/MS analysis; format: ADME, organism-based; conditions: in vivo
[29] = Tmax in C57BL/6 mouse at 30 mg/kg administered as single dose via oral gavage measured up to 24 hrs by LC-MS/MS analysis; format: ADME, organism-based; conditions: in vivo
Method in brief: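 C57BL/6 female mice (18−20 g) got one oral gavage dose of 30 mg/kg in 1% methylcellulose. Peripheral whole blood was sampled from 15 min to 24 h postdose, n = 3 mice per time point, and drug concentrations were measured in blood.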

COc1ccc(Br)c2c1B(O)O[C@@H]2CN.Cl
EC50 [1]: 97 µM | clearance [2]: 14.2 mL/min/kg | bioavailability [3]: 72% | selectivity ratio [4]: 970 | ED99 [5]: 3.8 mg/kg | Vd [6]: 2.5 L/kg | IC50 [7]: 0.074 µM | EC50 [8]: 74.5 µM | Tmax [9]: 0.25 h | MIC [10]: 0.1 µM | Cmax [11]: 980 ng/mL | AUC/dose [12]: 0.84 µg·h/mL | IC50 [13]: > 300 µM | AUC/dose [14]: 1.17 µg·h/mL/mg/kg | half-life [15]: 2.4 h | IC50 [16]: > 300 µM | AUC(0-inf) [17]: 5840 ng·h/mL | AUC(0-t) at 24 h [18]: 4210 ng·h/mL

CC(=O)NC[C@H]1CN(c2ccc(N3CCOCC3)c(F)c2)C(=O)O1 [LINEZOLID]
Activity [19]: 3.9 log10CFU

Cl.NC[C@H]1OB(O)c2c3c(cc(Cl)c21)OCCO3
EC50 [1]: 82.8 µM | half-life [20]: 2.9 h | bioavailability [21]: 50% | AUC/dose [22]: 1.26 µg·h/mL | selectivity ratio [4]: 1040 | ED99 [5]: 70 mg/kg | AUC(0-inf) [23]: 76300 ng·h/mL | IC50 [7]: 0.046 µM | EC50 [8]: 69.5 µM | MIC [10]: 0.08 µM | Vd [24]: 1.5 L/kg | AUC(0-t) at 24 h [25]: 37700 ng·h/mL | IC50 [13]: 96.6 µM | AUC/dose [26]: 2.54 µg·h/mL/mg/kg | Cmax [27]: 6210 ng/mL | clearance [28]: 6.6 mL/min/kg | Tmax [29]: 1 h
